# Assay outcomes as filed in PubChem.
# Rpn11 inh: blocks the human proteasome subunit Rpn11 | AID 588493 | human 26S proteasome, Ub4-pepOG fluorescence polarization; 20S core pre-blocked with epoxomicin | hit rate 0.59% among 360,000 | inhibition, % at 20 µM;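 active = inhibition at 20 µM, scaled to each plate's controls, above about 33%, limit read from the data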
# CSN deneddyl inh: blocks human CSN-mediated cullin deneddylation | hit rate 0.38% among 360,000 | Purified CSN, SCF-Nedd8-OG deneddylation, fluorescence polarization | AID 651999 | inhibition, % at 12.5 µM;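 active = pattern-corrected inhibition above about 35%, with an unprinted fluorescence ratio check between 0.5 and 1.5, limit read from the data, passing the limit was not always enough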;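 also: 0% = enzyme with substrate and 100% = substrate without enzyme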
# Target sequence (Q92905 whole entry, looked up, one chain of several): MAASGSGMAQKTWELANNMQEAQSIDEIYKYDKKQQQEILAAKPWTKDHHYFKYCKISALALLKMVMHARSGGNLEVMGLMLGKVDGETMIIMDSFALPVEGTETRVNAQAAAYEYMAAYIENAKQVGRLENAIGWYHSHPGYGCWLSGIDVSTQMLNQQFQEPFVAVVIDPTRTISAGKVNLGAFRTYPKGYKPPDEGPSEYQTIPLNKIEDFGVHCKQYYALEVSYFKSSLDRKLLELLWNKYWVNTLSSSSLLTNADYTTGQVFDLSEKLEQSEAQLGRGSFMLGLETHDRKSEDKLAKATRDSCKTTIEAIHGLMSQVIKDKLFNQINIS
#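 Detection – fluorescence polarization · System – HEK293T-derived human Csn5 enzyme · Controls – substrate-only high control, full reaction low control · Timing – 90 min, room temperature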
# IDE cell inh: inhibits human insulin-degrading enzyme in HEK cells. P14735. FAbetaB cleavage, fluorescence polarization. inhibition, % at 5.59 µM. hit rate 0.41% among 320,000. AID 434962;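 active = percent inhibition above the average of all tested compounds plus 3 SD, set per screening campaign, cut at about 16% in these data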;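 also: IDE supplied by intact live HEK cells; FP after avidin binding of uncleaved biotin substrate so inhibition keeps polarization high; 0% = DMSO wells and 100% = 60 µM reference IDE inhibitor Ii1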
# HNF4A DNA FP: change in binding of human HNF4 alpha to DNA; HNF4a-FITC DNA binding, fluorescence polarization, 1 h; activity change, % at 10 µM; P41235; hit rate 0.3% among 360,000; in the data active = activity change above about 30%, passing the limit was not always enough
# TPT1 inh: blocks Candida albicans tRNA 2'-phosphotransferase | recombinant caTPT1, FP RNA substrate dephosphorylation | inhibition, % at 5 µM | hit rate 0.81% among 300,000;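 active = inhibition above the mean of all tested compounds plus 3 SD, set per screening campaign, cut at about 24% in these data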;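 also: plate controls were DMSO alone for no effect and ferristatin control at 100 nM for full effect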
# IDE act: activators of human insulin-degrading enzyme in cells; hit rate 0.073% among 340,000; P14735; HEK cells, FAbeta-B cleavage, fluorescence polarization; 0% vehicle, 100% cell-free pure enzyme wells; activation, % at 5.96 µM; AID 493087;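 active = activation above the mean of all tested compounds plus 3 SD, set per screening campaign, cut at about 17% in these data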
# Active calls of the source: *; nt = no result given. Rows were chosen to be rich in hits. Some 1.7% of all compounds tested hit in one or more screens of this group.
SMILES,Rpn11 inh,CSN deneddyl inh,IDE cell inh,HNF4A DNA FP,TPT1 inh,IDE act
CC1=C(C(=O)N(C)C)CC(CC(=O)NCCc2ccccn2)C(=O)N1CCCN1CCCC1=O (stereo not given),2,0,nt,3,nt,nt
O=C1c2ccccc2S(=O)(=O)c2cc(C(=O)N3CCN(c4ccccc4)CC3)ccc21,2,0,-4,-2,-1,0
CN(C)c1ccc(C=c2c3ccccc3n3c2cc(-c2ccc(Cl)cc2)[n+]3C)cc1,34,18,nt,50*,nt,-2
N#C/C(=C\c1ccc([N+](=O)[O-])o1)c1nc2ccccc2[nH]1,nt,nt,9,nt,29*,nt
Cc1ccc2nc(N(CCCN(C)C)C(=O)COc3ccc(Cl)cc3)sc2c1,4,2,0,5,-2,22*
COc1cc2c3nnc(-c4ccc(F)cc4)c-3cn(Cc3cccc(F)c3)c2cc1OC,nt,112,-2,115*,5,4
CC1=C(C(=O)N2CCCCCC2)CC(CC(=O)NCCc2ccccn2)C(=O)N1Cc1ccc(C(C)(C)C)cc1 (stereo not given),nt,-4,nt,2,nt,nt
C[C@@H]1CN([C@@H](C)CO)C(=O)c2cc(C#Cc3ccccc3)cnc2O[C@H]1CN(C)C(=O)c1ccccc1F,-8,5,nt,-3,nt,nt
COc1ccc(N=C2S/C(=C\c3ccc(OCC(=O)O)cc3)C(=O)N2CCc2c[nH]c3ccccc23)cc1,5,36*,nt,-74,nt,-2
Cc1cccc(C)c1NC(=O)C(c1ccnc2ccccc12)n1c(=O)c(-c2ccco2)nc2ccccc21 (stereo not given),nt,21,nt,44*,nt,nt
C/C=C/c1ccc2c(c1)O[C@H](CN(C)C(=O)NC1CCCC1)[C@H](C)CN([C@H](C)CO)S2(=O)=O,-1,-4,nt,-1,nt,nt
CCOc1ccc(/C=C/C(=O)c2c(O)c3ccccc3oc2=O)cc1,4,-1,-5,3,6,5
O=C1c2cccc3c([N+](=O)[O-])ccc(c23)C(=O)N1c1ccccn1,-35,-8,2,-25,8,-8
COc1cc(C(=O)C(=O)N2CCC(Cc3ccccc3)CC2)cc2ccccc12,nt,-1,nt,2,nt,nt
CC(OC(=O)c1cccc(Cl)c1)C(=O)NC1CCCCC1C (stereo not given),2,57*,1,6,0,4
Cc1ccc(S(=O)(=O)NC(=O)C2(C)CCN2C(=O)CCc2ccc(Cl)cc2Cl)cc1 (stereo not given),8,-7,nt,2,nt,nt
Cn1c(=O)ccc2ccccc21,6,1,nt,3,nt,nt
O=c1oc2c(O)cccc2cc1-c1nc2ccccc2[nH]1,-104,-19,nt,-82,nt,61*
N#Cc1cc(Sc2ccccn2)c(Sc2ccccn2)cc1C#N,4,-3,2,2,0,1
Cc1cc2nc(-c3cccc(Br)c3)c(CC(C)(C)C)n2c(C)c1Br,2,132*,nt,1,nt,nt
O=C(CSc1ccc2ccccc2n1)Nc1nsc(-c2ccc(Cl)cc2)n1,14,54*,4,9,0,2
O=C(NC1CCCCC1)C(c1ccnc2ccccc12)n1c(=O)c(-c2ccccc2)nc2ccccc21 (stereo not given),nt,0,nt,2,nt,nt
O=C(O)c1ccccc1Nc1ccc([N+](=O)[O-])cc1,8,-1,-14,-4,-10,28*
Cc1ccnc2nc(C(=O)OCC(=O)N(C)C3CCCCC3)nn12,-5,6,nt,5,nt,nt
COc1ccc(-c2csc(C(O)c3ccc(F)c(F)c3)n2)cc1 (stereo not given),1,-1,nt,0,nt,nt
SMILES,Rpn11 inh,CSN deneddyl inh,IDE cell inh,HNF4A DNA FP,TPT1 inh,IDE act
CC(=O)Nc1cc(-c2cccc(C(=O)NCCN(C)C)c2)cn2c(-c3ccc(F)c(Cl)c3)cnc12,20,82*,nt,6,nt,nt
O=C(Cc1ccc(-n2c(=O)[nH]c3ccsc3c2=O)cc1)N1CCN(c2ccc(Cl)cc2)CC1,-4,0,21*,5,-2,-15
COc1ccc2c(c1)CCc1c(C(=O)Nc3cc(C)n(Cc4ccc(Cl)cc4)n3)noc1-2,-2,91*,-6,-5,-1,-3
COc1ccccc1NCC(O)COc1ccc(C(C)(C)C)cc1 (stereo not given),-19,3,-3,0,0,11
Cc1ccc2c(c1C)NC(C(=O)O)C1CC=CC21 (stereo not given),34,28,4,-52,26*,3
Cc1cccc(N2CC(C(=O)Nc3cccc(S(=O)(=O)N4CCCCC4)c3)CC2=O)c1C (stereo not given),1,-8,-2,2,nt,3
CSc1ccc(CN2CCC2(C)C(=O)NCc2cccc(C(F)(F)F)c2)cc1 (stereo not given),1,0,nt,-4,nt,nt
CCc1nc2c(OCC3CCCCC3)cccn2c1N(C)C(=O)c1ccccc1F,1,6,nt,2,nt,nt
Cc1cc(=O)oc(C)c1C(=O)n1nc(C)c2c1C[C@@H]1[C@H]2C1(C)C,4,3,-10,52*,-4,6
COC(=O)C1C2CC3c4[nH]c5cc(OC)ccc5c4CCN3CC2CC(O)C1OC (stereo not given),8,6,nt,8,nt,-1
COc1ccc(C(C#N)N2CCC(c3ccccc3)=N2)cc1OC (stereo not given),11,3,1,1,-3,11
CC1(C)CN(C2CCCCC2)C(=O)[C@H]1CC(=O)Nc1ccc(Br)cc1,1,2,nt,-3,nt,nt
COc1ccc(Cl)cc1NC(=S)NCCO,-4,-10,-4,57*,-3,1
CCN=C1NN=C(c2ccc(C)cc2)CS1,41*,3,-1,14,20,1
COCCCN1C(=O)C(CC(=O)NC2CCCCC2)CC(C(=O)N(C)C)=C1C (stereo not given),0,-1,nt,0,nt,nt
COc1ccc(-c2ccc3c(c2)S(=O)(=O)c2cccc(C(=O)NCCOc4ccccc4Cl)c2C3=O)cc1OC,10,65*,-2,-17,nt,7
NC(=O)Cn1cc(/C=N\NS(=O)(=O)c2ccc(Cl)cc2)c2ccccc21,0,4,-9,7,-1,24*
CC1(C)C(/C=C/C=C/C=C/C=C2\N(CCCCS(=O)(=O)O)c3ccc4ccccc4c3C2(C)C)=[N+](CCCCS(=O)(=O)[O-])c2ccc3ccccc3c21,27,83,21*,-25,75*,-9
CCN1C(=O)/C(=C/C=C2\C=CN(CC)c3ccccc32)SC1=S,8,4,8,2,2,-5
CCN1C(=O)C(=CC=CN(C)c2ccccc2)SC1=S,nt,64*,nt,176,nt,nt
NC(CO)c1cn([C@@H](CCC(=O)O)C(=O)N2CCNCC2)nn1 (stereo not given in full),2,0,1,1,-1,22*
COc1c(C(=O)Nc2ccc3[nH]c(=O)[nH]c3c2)cc2ccccc2c1Br,-8,-4,-3,-2,-1,20*
COc1ccc(C2CC(C(F)(F)F)n3nc(C(=O)O)c(Cl)c3N2)cc1OC (stereo not given),-3,-2,-2,-5,-5,18*
Nc1cc2nc3ccccc3oc-2cc1=O,54*,13,1,4,24,0
COC(=O)[C@H](CC(C)C)NC(=O)/C=C/[C@H]1O[C@@H](n2ccc(=O)[nH]c2=O)[C@H](O)[C@@H]1O,9,7,nt,2,nt,nt
